# Bioassay records deposited in PubChem by several laboratories.
# A selection: hits, their analogues and other compounds. The true share with any hit is near 2.1%.
# CXCR6 block = inhibitors of human CXCR6 receptor; O00574; CHO-K1 PathHunter CXCR6 beta-arrestin, luminescence; inhibition, % at 20 µM; actives 0.36% (n = 360,000); in the data active = inhibition above about 34%, passing the limit was not always enough;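 note: antagonist mode with CXCL16 agonist at 10 nM final; 0% = 10 nM CXCL16 with DMSO and 100% = unstimulated wells without agonist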
# Target sequence (O00574 whole entry, looked up): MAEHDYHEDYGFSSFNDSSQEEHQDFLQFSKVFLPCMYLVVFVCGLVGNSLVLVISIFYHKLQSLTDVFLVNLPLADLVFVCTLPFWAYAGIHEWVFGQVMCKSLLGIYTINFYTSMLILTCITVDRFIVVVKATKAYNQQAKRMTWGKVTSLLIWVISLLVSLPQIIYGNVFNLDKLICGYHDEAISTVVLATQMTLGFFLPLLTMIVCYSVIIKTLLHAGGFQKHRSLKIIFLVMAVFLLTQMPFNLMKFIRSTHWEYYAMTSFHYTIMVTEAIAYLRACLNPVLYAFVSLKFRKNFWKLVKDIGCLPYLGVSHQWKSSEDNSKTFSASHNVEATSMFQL
# m5-HT2A agonist = activates the mouse 5-HT2A serotonin receptor | CHO-K1 mHTR2A beta-arrestin complementation, luminescence; percent of 30 µM serotonin response | activation, % at 7.6 µM | actives 0.66% (n = 360,000);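 active = activation above a run cutoff, the mean activation of all tested compounds plus 3 SD, cut at about 14% in these data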;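 note: 0% = plate median of compound wells and 100% = 30 µM serotonin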
# APJ antagonist = blocks the human apelin receptor APJ; P35414; CHO-K1 APJ beta-arrestin complementation, luminescence; inhibition, % at 20 µM; actives 0.32% (n = 330,000); AID 2521;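 active = inhibition above about 40% at 20 µM, limit read from the data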;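 note: cells challenged with 10 nM apelin-13 agonist together with compound; plate controls were apelin-13 plus DMSO wells for no effect and DMSO wells lacking apelin-13 for full effect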
# CCR6 antag = blocks CCL20-driven beta-arrestin recruitment at human CCR6. P51684. CHO-K1 CCR6 PathHunter beta-arrestin, luminescence, CCL20-stimulated. inhibition, % at 20 µM. actives 0.49% (n = 340,000). AID 493098;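 active = compounds whose inhibition of the agonist-driven luminescence signal at 20 µM reaches about 50%, limit read from the data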;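 note: cells stimulated with CCL20 at 14 nM final; plate controls were DMSO with CCL20 for no effect and DMSO without agonist for full effect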
# APJ agonist = activates the human apelin receptor APJ; CHO-K1 APJ PathHunter beta-arrestin, luminescence; 0% DMSO wells, 100% apelin; activation, % at 20 µM; actives 0.11% (n = 330,000); AID 2520;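 active = activation more than six SD over the plate average, tested at 20 µM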;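 note: 0% = DMSO alone and 100% = apelin-13 at 10 nM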
#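 system = engineered CHO-K1 APJ arrestin reporter cells | input = 1000 cells per well | timing = overnight seeding, 90 min compound at 25 °C, 1 h detection | measured by = enzyme-fragment complementation luminescence | read-out = beta-arrestin recruitment to APJ as agonist activity, luminescent signal | control set = negative DMSO alone, positive Apelin-13 at 10 nM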
# EBI2 block = antagonists of human EBI2 receptor; inhibition, % at 5 µM; AID 651636; EBI2 beta-arrestin recruitment, luminescence, 7a,25-OHC stimulated; P32249; actives 0.81% (n = 360,000); in the data active = inhibition above about 38%;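 note: enzyme fragment complementation signal reports receptor beta-arrestin coupling in cells; 0% = agonist plus DMSO wells and 100% = wells without agonist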
# OPRM1 ag = activates human mu opioid receptor in HTR2A counterscreen; shares compounds with m5-HT2A agonist; U2OS OPRM1 beta-arrestin PathHunter, luminescence; DMSO 0%, DAMGO 9.3 µM 100%; activation, % at 9.3 µM; actives 5.3% (n = 2,300); AID 624380;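 active = mean activation above the mean of DMSO-only wells plus 3 SD, cut at about 0.5% in these data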
# HTR2A ag conf = mouse HTR2A agonism confirmed | shares compounds with m5-HT2A agonist | CHO-K1 PathHunter beta-arrestin recruitment, luminescence; DMSO 0%, 30 µM serotonin 100% | activation, % at 7.6 µM | actives 19% (n = 2,300) | AID 624381;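 active = mean activation across triplicates above the hit threshold derived in the original primary screen, cut at about 15% in these data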
# Starred values were filed as active, the others as inactive; x = no result shown; ! = a repeat was not active.
SMILES,CXCR6 block,m5-HT2A agonist,APJ antagonist,CCR6 antag,APJ agonist,EBI2 block,OPRM1 ag,HTR2A ag conf
Cc1ccccc1-n1ccnc1SCC(=O)O,-10,17*,-5,2,-3,3,-1,-5
Cn1c(NCc2ccccc2Cl)nc2ccccc21,5,20*,9,-8,-1,3,-1,2
NC(=O)c1cc(S(=O)(=O)N2CCN(c3cccc(Cl)c3)CC2)cs1,-3,15*,12,-4,-1,1,0,-4
O=C(COC(=O)c1ccccc1NCCO)Nc1ccc(S(=O)(=O)NC2=NCCCCC2)cc1,8,22*,x,12,x,-1,0,-1
COc1cccc(CNc2nc3cc(-c4ccc(F)cc4)sc3c(=O)n2C)c1,1,-2,x,x,x,7,x,x
Cc1ccc2cc(CCNC(=O)C(C)C)c(=O)[nH]c2c1C,-2,16*,-17,9,-2,-7,-1,-6
O=C(NCC1CC1)c1cccs1,-6,0,x,x,x,2,x,x
Cc1ccc(S(=O)(=O)NC(=O)Nc2cccc(S(=O)(=O)N(C)C)c2)cc1,1,17*,8,9,-2,-11,-1,0
Cc1nc2ncnn2c(C)c1CCC(=O)NCCCN1CCN(c2cccc(Cl)c2)CC1,-3,24*,-2,-11,0,1,0.9*,80*
CN=C(c1ccc(C)cc1)n1c(=S)nc(-c2ccc(C)cc2)n(C)c1=S,14,15*,13,23,-6,26,0,-5
C=CCn1c(N)c(C(=O)Nc2cccc(C)c2)c2nc3ccccc3nc21,-8,20*,-17,-11,-11,3,0,1
Cc1cc(C)cc(NC(=O)C(=O)NCC2CCCO2)c1 (centres undefined),-1,-2,14,-3,-3,-9,x,x
COc1ccc(OC)c(S(=O)(=O)N2CCC(C(=O)Nc3cccc(C)c3C)CC2)c1,0,-4,-8,9,-3,-4,x,x
COc1ccc(C(c2c(N)[nH]c(=S)[nH]c2=O)c2c(N)[nH]c(=S)[nH]c2=O)cc1,1,2,2,14,-3,-7,x,x
CCN(CC(=O)Nc1ccc(OC)cc1)C(=O)C1CC(=O)N(Cc2ccccc2)C1 (centres undefined),-4,16*,x,x,x,-4,0,-6
CCn1c(SCC(=O)c2cccs2)nnc1-c1ccco1,-16,16*,13,2,-3,-2,-1,4
COc1cc(/C=N/n2c(=S)[nH]nc(C)c2=O)cc([N+](=O)[O-])c1O,3,0,5,-2,-4,17,x,x
Cc1cc(CNC(=O)c2cccc(OC3CCN(S(=O)(=O)N(C)C)CC3)c2)on1,-4,15*,-38,13,-1,3,0,0
Cc1c(Cl)cccc1NC(=O)CSc1nc2ncc(Cl)cc2[nH]1,-8,10,16,-15,8,3,x,x
O=C(OC1CCCCC1=O)c1ccc(F)c(S(=O)(=O)N2CCOCC2)c1 (centres undefined),14,3,16,12,-3,1,x,x
COc1ccc(S(=O)(=O)NCC(c2ccc3c(c2)OCO3)N2CCN(c3ccccc3)CC2)cc1 (centres undefined),9,18*,24,16,-3,11,0,66*
Cc1cc2c(=O)n(C)c(SCC(=O)Nc3ccc(F)cc3)nc2s1,-3,7,x,4,x,-7,x,x
Cc1cccc(C(=O)NCC(=O)N2CCOCC2)c1,0,3,-3,-9,-7,5,x,x
COc1cccc(-c2c(-c3cc(OC)cc(OC)c3)n(C)c3ccc(-c4ccc5[nH]ccc5c4)cc23)c1,7,8,5,4,-1,8,x,x
